Each molecule was assayed on Aorta (assay: Vasorelaxant activity against KCl-induced contraction in endothelium-intact Sprague-Dawley rat thoracic aorta). Conditions: not given.
Type: functional, tissue-based
Parameters: Activity: scale not given: the % may be the effect or the level left
`O=c1c(O)c(-c2ccc(O)cc2)oc2ccccc12` gave an Activity of 95%. `COc1cccc(-c2oc3ccccc3c(=O)c2O)c1` gave an Activity of 87%. For `O=c1c(O)c(-c2ccc(O)c(O)c2)oc2ccccc12`, the Activity was 100%. In the case of `COc1cc(-c2oc3ccccc3c(=O)c2O)ccc1O`, the Activity is reported as 100%.

Same assay, conditions: Rattus norvegicus, Sprague-Dawley, Thoracic aorta
Molecule `O=c1c(O)c(-c2ccc(O)cc2)oc2ccccc12` has an EC50 of 5.13 µM. `COc1cccc(-c2oc3ccccc3c(=O)c2O)c1` showed an EC50 of 7.76 µM. Work on `O=c1c(O)c(-c2ccc(O)c(O)c2)oc2ccccc12` yielded an EC50 of 5.5 µM. In the case of `COc1cc(-c2oc3ccccc3c(=O)c2O)ccc1O`, the EC50 is reported as 4.79 µM.

What follows are molecules tested on Aorta (assay: Effect on acetylcholine-induced vasorelaxation in pyrogallol exposed Sprague-Dawley rat thoracic aorta). Conditions: not given.
Type: functional, tissue-based
Parameters: Activity: scale not given: the % may be the effect or the level left
In short: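 Endothelium-intact male Sprague-Dawley aortic rings in organ baths with nifedipine 30 nM. Pretreated 20 min with pyrogallol 30 µM, alone or with flavonol 30 µM (15% DMSO/85% methanol), or vehicle. Rings precontracted with U46619 1–10 nM to about 50% of the 123 mM KCl response, then cumulative acetylcholine curves run. Relaxation given as % of precontraction; mean ± SEM, n = rats.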
In the case of `O=c1c(O)c(-c2ccc(O)c(O)c2)oc2ccccc12`, the Activity is reported as 81%. `COc1cc(-c2oc3ccccc3c(=O)c2O)ccc1O` showed an Activity of 42%.

Same assay, conditions: Rattus norvegicus, Sprague-Dawley, Thoracic aorta
`O=c1c(O)c(-c2ccc(O)c(O)c2)oc2ccccc12` was tested, and the EC50 was 0.0646 µM. `COc1cc(-c2oc3ccccc3c(=O)c2O)ccc1O` was tested, and the EC50 was 0.275 µM.

What follows are molecules tested on Aorta (assay: Effect on acetylcholine-induced vasorelaxation in xanthine/xanthine oxidase exposed Sprague-Dawley rat thoracic aorta). Conditions: not given.
Type: functional, tissue-based
Parameters: Activity: scale not given: the % may be the effect or the level left
In short: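 Aortic rings incubated with xanthine oxidase 0.016 U/mL for 30 min, then flavonol 30 µM for 20 min, then xanthine 100 µM for 10 min. Rings then precontracted with U46619 and cumulative acetylcholine concentration-response curves recorded. Relaxation given as % of U46619 precontraction; mean ± SEM, n = rats.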
With `O=c1c(O)c(-c2ccc(O)c(O)c2)oc2ccccc12` the Activity was 84%. For `COc1cc(-c2oc3ccccc3c(=O)c2O)ccc1O`, the Activity was 62%.

Same assay, conditions: Rattus norvegicus, Sprague-Dawley, Thoracic aorta
`O=c1c(O)c(-c2ccc(O)c(O)c2)oc2ccccc12` gave an EC50 of 0.055 µM. `COc1cc(-c2oc3ccccc3c(=O)c2O)ccc1O` was tested, and the EC50 was 0.0891 µM.

These molecules were tested on Aorta (assay: DPPH scavenging activity in Sprague-Dawley rat thoracic aorta at 100 uM relative to control). Conditions: not given.
Type: functional
In short: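 Cell-free DPPH radical scavenging. Flavonol in DMSO mixed 1:1 with 0.1 mM DPPH in methanol, 10 min at room temperature in the dark, absorbance read at 560 nm. Level = (A flavonol/A DPPH) × 100, as % of vehicle.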
`O=c1c(O)c(-c2ccc(O)cc2)oc2ccccc12` gave an Activity of 32%. `COc1cccc(-c2oc3ccccc3c(=O)c2O)c1` gave an Activity of 71%. Molecule `O=c1c(O)c(-c2cccc(O)c2)oc2ccccc12` has an Activity of 87%. `CC(C)(C)c1cc(-c2oc3ccccc3c(=O)c2O)ccc1O` showed an Activity of 26%. Work on `O=c1c(O)c(-c2ccc(O)c(C(F)(F)F)c2)oc2ccccc12` yielded an Activity of 26%. In the case of `O=c1c(O)c(-c2cccc(C(F)(F)F)c2)oc2ccccc12`, the Activity is reported as 89%. In the case of `Cc1cccc(-c2oc3ccccc3c(=O)c2O)c1`, the Activity is reported as 80%. Work on `CC(C)(C)c1ccc(-c2oc3ccccc3c(=O)c2O)cc1` yielded an Activity of 71%. With `Cc1ccc(-c2oc3ccccc3c(=O)c2O)cc1` the Activity was 76%. With `O=c1c(O)c(-c2ccc(O)c(Br)c2)oc2ccccc12` the Activity was 23%. In the case of `Cc1cc(-c2oc3ccccc3c(=O)c2O)ccc1O`, the Activity is reported as 25%. `O=c1c(O)c(-c2ccc(O)c(O)c2)oc2ccccc12` was tested, and the Activity was 36%. `O=c1c(O)c(-c2cccc(Cl)c2)oc2ccccc12` showed an Activity of 87%. `O=c1c(O)c(-c2ccccc2)oc2ccccc12` [FLAVONOL] gave an Activity of 83%. `O=c1c(O)c(-c2ccc(C(F)(F)F)cc2)oc2ccccc12` was tested, and the Activity was 90%. `O=c1c(O)c(-c2ccc(Cl)cc2)oc2ccccc12` showed an Activity of 93%. In the case of `COc1cc(-c2oc3ccccc3c(=O)c2O)ccc1O`, the Activity is reported as 24%. `COc1ccc(-c2oc3ccccc3c(=O)c2O)cc1` gave an Activity of 51%.

These molecules were tested on Aorta (assay: Vasorelaxant activity against U46619-induced contraction in endothelium-intact Sprague-Dawley rat thoracic aorta). Conditions: not given.
Type: functional, tissue-based
Parameters: Activity: scale not given: the % may be the effect or the level left
For `O=c1c(O)c(-c2ccc(O)cc2)oc2ccccc12`, the Activity was 100%. Work on `COc1cccc(-c2oc3ccccc3c(=O)c2O)c1` yielded an Activity of 101%. In the case of `O=c1c(O)c(-c2ccc(O)c(O)c2)oc2ccccc12`, the Activity is reported as 101%. `COc1cc(-c2oc3ccccc3c(=O)c2O)ccc1O` was tested, and the Activity was 101%.

Same assay, conditions: Rattus norvegicus, Sprague-Dawley, Thoracic aorta
Work on `O=c1c(O)c(-c2ccc(O)cc2)oc2ccccc12` yielded an EC50 of 1.66 µM. Molecule `COc1cccc(-c2oc3ccccc3c(=O)c2O)c1` has an EC50 of 3.02 µM. With `O=c1c(O)c(-c2ccc(O)c(O)c2)oc2ccccc12` the EC50 was 1.35 µM. `COc1cc(-c2oc3ccccc3c(=O)c2O)ccc1O` showed an EC50 of 0.871 µM.

What follows are molecules tested on Aorta (assay: Antioxidant activity in Sprague-Dawley rat thoracic aorta assessed as superoxide levels at 10 uM by lucigenin-enhanced chemiluminescence assay relative to control). Conditions: not given.
Type: functional
In short: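 Male Sprague-Dawley aortic rings incubated 45 min at 37 °C, pH 7.4, in Krebs-HEPES with DETCA 3 mM (inactivates SOD), NADPH 100 µM and flavonol 10 µM (DMSO 1%). Rings then moved to wells containing lucigenin 50 µM and NADPH 100 µM, and photon emission counted. Counts normalized to dry tissue weight (dried 48 h, 65 °C), expressed as % of vehicle; n = rats.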
With `O=c1c(O)c(-c2ccc(O)cc2)oc2ccccc12` the Activity was 74%. In the case of `COc1cccc(-c2oc3ccccc3c(=O)c2O)c1`, the Activity is reported as 74%. In the case of `O=c1c(O)c(-c2cccc(O)c2)oc2ccccc12`, the Activity is reported as 78%. Molecule `CC(C)(C)c1cc(-c2oc3ccccc3c(=O)c2O)ccc1O` has an Activity of 108%. In the case of `O=c1c(O)c(-c2ccc(O)c(C(F)(F)F)c2)oc2ccccc12`, the Activity is reported as 109%. Molecule `O=c1c(O)c(-c2cccc(C(F)(F)F)c2)oc2ccccc12` has an Activity of 80%. Work on `Cc1cccc(-c2oc3ccccc3c(=O)c2O)c1` yielded an Activity of 85%. Molecule `CC(C)(C)c1ccc(-c2oc3ccccc3c(=O)c2O)cc1` has an Activity of 111%. Work on `Cc1ccc(-c2oc3ccccc3c(=O)c2O)cc1` yielded an Activity of 101%. `O=c1c(O)c(-c2ccc(O)c(Br)c2)oc2ccccc12` was tested, and the Activity was 96%. With `Cc1cc(-c2oc3ccccc3c(=O)c2O)ccc1O` the Activity was 105%. In the case of `O=c1c(O)c(-c2ccc(O)c(O)c2)oc2ccccc12`, the Activity is reported as 27%. `O=c1c(O)c(-c2cccc(Cl)c2)oc2ccccc12` gave an Activity of 75%. For `O=c1c(O)c(-c2ccccc2)oc2ccccc12` [FLAVONOL], the Activity was 70%. `O=c1c(O)c(-c2ccc(C(F)(F)F)cc2)oc2ccccc12` gave an Activity of 85%. Molecule `O=c1c(O)c(-c2ccc(Cl)cc2)oc2ccccc12` has an Activity of 100%. `COc1cc(-c2oc3ccccc3c(=O)c2O)ccc1O` showed an Activity of 106%. Molecule `COc1ccc(-c2oc3ccccc3c(=O)c2O)cc1` has an Activity of 89%.

These molecules were tested on Aorta (assay: Vasorelaxant activity against U46619-induced contraction in endothelium-denuded Sprague-Dawley rat thoracic aorta). Conditions: not given.
Type: functional, tissue-based
Parameters: Activity: scale not given: the % may be the effect or the level left
In the case of `O=c1c(O)c(-c2ccc(O)cc2)oc2ccccc12`, the Activity is reported as 102%. With `COc1cccc(-c2oc3ccccc3c(=O)c2O)c1` the Activity was 93%. `O=c1c(O)c(-c2ccc(O)c(O)c2)oc2ccccc12` showed an Activity of 100%. For `COc1cc(-c2oc3ccccc3c(=O)c2O)ccc1O`, the Activity was 100%.

Same assay, conditions: Rattus norvegicus, Sprague-Dawley, Thoracic aorta
`O=c1c(O)c(-c2ccc(O)cc2)oc2ccccc12` showed an EC50 of 3.16 µM. `COc1cccc(-c2oc3ccccc3c(=O)c2O)c1` gave an EC50 of 3.72 µM. For `O=c1c(O)c(-c2ccc(O)c(O)c2)oc2ccccc12`, the EC50 was 3.02 µM. For `COc1cc(-c2oc3ccccc3c(=O)c2O)ccc1O`, the EC50 was 1.66 µM.

These molecules were tested on Aorta (assay: Vascular activity in KPSS precontracted Sprague-Dawley rat thoracic aorta assessed as endothelium dependent relaxation). Conditions: not given.
Type: functional, tissue-based
Parameters: Activity: concentration or dose not given beside the values
For `O=c1c(O)c(-c2ccc(O)cc2)oc2ccccc12`, the Activity was 99%. `COc1cccc(-c2oc3ccccc3c(=O)c2O)c1` showed an Activity of 79%. `O=c1c(O)c(-c2cccc(O)c2)oc2ccccc12` was tested, and the Activity was 98%. `CC(C)(C)c1cc(-c2oc3ccccc3c(=O)c2O)ccc1O` showed an Activity of 38%. With `O=c1c(O)c(-c2ccc(O)c(C(F)(F)F)c2)oc2ccccc12` the Activity was 77%. `O=c1c(O)c(-c2cccc(C(F)(F)F)c2)oc2ccccc12` showed an Activity of 23%. `Cc1cccc(-c2oc3ccccc3c(=O)c2O)c1` was tested, and the Activity was 37%. Molecule `CC(C)(C)c1ccc(-c2oc3ccccc3c(=O)c2O)cc1` has an Activity of 10%. `Cc1ccc(-c2oc3ccccc3c(=O)c2O)cc1` was tested, and the Activity was 13%. For `O=c1c(O)c(-c2ccc(O)c(Br)c2)oc2ccccc12`, the Activity was 100%. For `Cc1cc(-c2oc3ccccc3c(=O)c2O)ccc1O`, the Activity was 98%. With `O=c1c(O)c(-c2ccc(O)c(O)c2)oc2ccccc12` the Activity was 102%. `O=c1c(O)c(-c2cccc(Cl)c2)oc2ccccc12` showed an Activity of 53%. Work on `O=c1c(O)c(-c2ccccc2)oc2ccccc12` [FLAVONOL] yielded an Activity of 91%. For `O=c1c(O)c(-c2ccc(C(F)(F)F)cc2)oc2ccccc12`, the Activity was 6%. `O=c1c(O)c(-c2ccc(Cl)cc2)oc2ccccc12` gave an Activity of 37%. `COc1cc(-c2oc3ccccc3c(=O)c2O)ccc1O` showed an Activity of 98%. For `COc1ccc(-c2oc3ccccc3c(=O)c2O)cc1`, the Activity was 16%.

Same assay, conditions: Rattus norvegicus, Sprague-Dawley, Thoracic aorta
`O=c1c(O)c(-c2ccc(O)cc2)oc2ccccc12` gave an EC50 of 4.68 µM. Work on `COc1cccc(-c2oc3ccccc3c(=O)c2O)c1` yielded an EC50 of 7.08 µM. For `O=c1c(O)c(-c2cccc(O)c2)oc2ccccc12`, the EC50 was 3.24 µM. Molecule `CC(C)(C)c1cc(-c2oc3ccccc3c(=O)c2O)ccc1O` has an EC50 of 4.68 µM. `O=c1c(O)c(-c2ccc(O)c(C(F)(F)F)c2)oc2ccccc12` showed an EC50 of 16.6 µM. For `O=c1c(O)c(-c2cccc(C(F)(F)F)c2)oc2ccccc12`, the EC50 was 115 µM. With `Cc1cccc(-c2oc3ccccc3c(=O)c2O)c1` the EC50 was 74.1 µM. Molecule `O=c1c(O)c(-c2ccc(O)c(Br)c2)oc2ccccc12` has an EC50 of 2.51 µM. For `Cc1cc(-c2oc3ccccc3c(=O)c2O)ccc1O`, the EC50 was 4.37 µM. With `O=c1c(O)c(-c2ccc(O)c(O)c2)oc2ccccc12` the EC50 was 5.01 µM. Molecule `O=c1c(O)c(-c2cccc(Cl)c2)oc2ccccc12` has an EC50 of 6.76 µM. For `O=c1c(O)c(-c2ccccc2)oc2ccccc12` [FLAVONOL], the EC50 was 7.59 µM. `O=c1c(O)c(-c2ccc(Cl)cc2)oc2ccccc12` was tested, and the EC50 was 8.13 µM. Work on `COc1cc(-c2oc3ccccc3c(=O)c2O)ccc1O` yielded an EC50 of 4.47 µM.

Each molecule was assayed on Aorta (assay: Vasorelaxant activity against KCl-induced contraction in endothelium-denuded Sprague-Dawley rat thoracic aorta). Conditions: not given.
Type: functional, tissue-based
Parameters: Activity: scale not given: the % may be the effect or the level left
`O=c1c(O)c(-c2ccc(O)cc2)oc2ccccc12` gave an Activity of 92%. `COc1cccc(-c2oc3ccccc3c(=O)c2O)c1` was tested, and the Activity was 86%. In the case of `O=c1c(O)c(-c2ccc(O)c(O)c2)oc2ccccc12`, the Activity is reported as 100%. Work on `COc1cc(-c2oc3ccccc3c(=O)c2O)ccc1O` yielded an Activity of 93%.

Same assay, conditions: Rattus norvegicus, Sprague-Dawley, Thoracic aorta
In the case of `O=c1c(O)c(-c2ccc(O)cc2)oc2ccccc12`, the EC50 is reported as 5.5 µM. In the case of `COc1cccc(-c2oc3ccccc3c(=O)c2O)c1`, the EC50 is reported as 8.91 µM. `O=c1c(O)c(-c2ccc(O)c(O)c2)oc2ccccc12` showed an EC50 of 6.31 µM. Work on `COc1cc(-c2oc3ccccc3c(=O)c2O)ccc1O` yielded an EC50 of 5.62 µM.

Reference: ChEMBL document CHEMBL1143101, “Understanding the cardioprotective effects of flavonols: discovery of relaxant flavonols without antioxidant activity” (J Med Chem, 2008)
